Source: ChEMBL document CHEMBL1136228 (Bioorg Med Chem Lett, 2003)
pEC50, pKi: −log10 of the molar value. “And” between values parts separate entries of the source, which are not always exact repeats. Equal values may be shown once.

Key:
[1] = target: T1, Peroxisome proliferator-activated receptor gamma (Homo sapiens, UniProt P37231)
T1 sequence (P37231 whole entry): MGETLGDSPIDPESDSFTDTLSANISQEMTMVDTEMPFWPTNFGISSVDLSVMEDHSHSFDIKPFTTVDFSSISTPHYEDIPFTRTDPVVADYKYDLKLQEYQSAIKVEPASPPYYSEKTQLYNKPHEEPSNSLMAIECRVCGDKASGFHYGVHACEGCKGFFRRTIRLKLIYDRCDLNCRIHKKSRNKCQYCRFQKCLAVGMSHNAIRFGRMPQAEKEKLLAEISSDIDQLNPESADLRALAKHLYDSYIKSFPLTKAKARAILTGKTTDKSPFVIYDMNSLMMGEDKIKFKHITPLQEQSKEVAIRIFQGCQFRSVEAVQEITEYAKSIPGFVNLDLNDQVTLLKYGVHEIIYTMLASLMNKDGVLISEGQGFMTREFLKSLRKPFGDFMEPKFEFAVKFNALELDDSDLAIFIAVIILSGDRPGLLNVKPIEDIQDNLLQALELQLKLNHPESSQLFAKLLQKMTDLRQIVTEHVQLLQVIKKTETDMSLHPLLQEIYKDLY

[2] = target: T2, Peroxisome proliferator-activated receptor alpha (Homo sapiens, UniProt Q07869)
T2 sequence (Q07869 whole entry): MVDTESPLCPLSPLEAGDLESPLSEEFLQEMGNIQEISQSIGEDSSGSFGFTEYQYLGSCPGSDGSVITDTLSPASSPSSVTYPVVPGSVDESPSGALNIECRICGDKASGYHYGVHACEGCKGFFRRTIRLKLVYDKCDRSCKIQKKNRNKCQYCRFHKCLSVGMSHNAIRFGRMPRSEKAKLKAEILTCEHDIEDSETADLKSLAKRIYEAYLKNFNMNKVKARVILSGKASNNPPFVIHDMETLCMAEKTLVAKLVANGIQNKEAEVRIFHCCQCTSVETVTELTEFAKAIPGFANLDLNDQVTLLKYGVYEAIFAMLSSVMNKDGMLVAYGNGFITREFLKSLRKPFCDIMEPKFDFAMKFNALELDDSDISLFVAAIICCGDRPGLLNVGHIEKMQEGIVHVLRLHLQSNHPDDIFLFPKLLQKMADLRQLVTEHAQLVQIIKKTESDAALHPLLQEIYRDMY

[3] = Bioavailability was determined in rat; assay type: ADME, organism-based; settings: in vivo
Mus musculus [4] = test: Fasting plasma glucose levels after 30 mg/kg peroral administration in db/db Mouse; assay type: functional; settings: route oral
In short: (§1)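 db/db (lepr db-3J/lepr db-3J) mice dosed orally once daily for 11 days; fasting plasma glucose measured at day 11. Correction is expressed as mean glucose lowering, as a percentage of the difference between vehicle-treated db/db and lean control mice.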

[5] = target: T2, Peroxisome proliferator-activated receptor alpha; remark: listed apart in the source
[6] = target: T1, Peroxisome proliferator-activated receptor gamma; remark: listed apart in the source
Rattus norvegicus [7] = test: Body weight of Sprague-Dawley rat after 30 mg/kg peroral administration; settings: route oral
Rattus norvegicus [8] = test: Heart weight of Sprague-Dawley rat after 30 mg/kg peroral administration; settings: route oral
Rattus norvegicus [9] = test: Triglyceride change in Sprague-Dawley rat after 30 mg/kg peroral administration; settings: route oral
Rattus norvegicus [10] = test: Total Cholesterol change in Sprague-Dawley rat after 30 mg/kg peroral administration; settings: route oral
Rattus norvegicus [11] = test: Brown adipose tissue weight in Sprague-Dawley rat after 30 mg/kg peroral administration; settings: route oral
Mus musculus [12] = test: Fasting plasma glucose levels after 3 mg/kg peroral administration in db/db Mouse; assay type: functional; settings: route oral
In short: as §1

Mus musculus [13] = test: Fasting plasma glucose level after 10 mg/kg peroral administration in db/db Mouse; assay type: functional; settings: route oral
In short: as §1

[14] = target: T1, Peroxisome proliferator-activated receptor gamma; test: Binding affinity towards peroxisome proliferator activated receptor gamma (PPAR gamma); weakly active
[15] = target: T1, Peroxisome proliferator-activated receptor gamma; test: Binding affinity towards human peroxisome proliferator activated receptor gamma (PPAR gamma) was determined by HTRF assay; weakly active
[16] = target: T2, Peroxisome proliferator-activated receptor alpha; test: Binding affinity towards peroxisome proliferator activated receptor alpha (PPAR alpha); weakly active
Mus musculus [17] = test: Fasting plasma glucose levels after 150 mg/kg peroral administration in db/db Mouse; assay type: functional; settings: route oral
In short: as §1

[18] = target: T1, Peroxisome proliferator-activated receptor gamma; test: Binding affinity towards peroxisome proliferator activated receptor gamma (PPAR gamma); Not active
In short: (§2)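 Scintillation proximity (SPA) radioligand binding assay run at 15 C. The IC50 is converted to an apparent Ki with the Cheng-Prusoff equation.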

[19] = target: T2, Peroxisome proliferator-activated receptor alpha; test: Binding affinity towards human peroxisome proliferator activated receptor alpha (PPAR alpha) by HTRF assay; Weakly active
Rattus norvegicus [20] = test: Body weight of Sprague-Dawley rat after 150 mg/kg peroral administration; settings: route oral
Rattus norvegicus [21] = test: Heart weight of Sprague-Dawley rat after 150 mg/kg peroral administration; settings: route oral
Rattus norvegicus [22] = test: Triglyceride change in Sprague-Dawley rat after 150 mg/kg peroral administration; settings: route oral
Rattus norvegicus [23] = test: Total Cholesterol change in Sprague-Dawley rat after 150 mg/kg peroral administration; settings: route oral
Rattus norvegicus [24] = test: Brown adipose tissue weight in Sprague-Dawley rat after 150 mg/kg peroral administration; settings: route oral
[25] = target: T2, Peroxisome proliferator-activated receptor alpha; test: Binding affinity towards human peroxisome proliferator activated receptor gamma (PPAR alpha) by HTRF assay; Weakly active
[26] = target: T2, Peroxisome proliferator-activated receptor alpha; test: Binding affinity towards peroxisome proliferator activated receptor alpha (PPAR alpha); Not active
In short: as §2

[27] = target: T2, Peroxisome proliferator-activated receptor alpha; test: Binding affinity towards human peroxisome proliferator activated receptor alpha (PPAR alpha) by HTRF assay; Not active

**Q.** Which results are given for CCCc1cc(C(=O)OC)cc(Cl)c1OC(C(=O)O)c1ccccc1 (stereo not drawn)?
**A.** pKi [1]: 5.07; pKi [2]: 7.24

**Q.** With CCCc1cc2c(C(F)(F)F)noc2c(CCC)c1OC(C(=O)O)c1ccccc1 (stereo not drawn) as the compound, how does the bioavailability [3] read?
**A.** 11%

**Q.** What about the FPG correction (Mus musculus [4]) of the same compound?
**A.** 91%

**Q.** What about the pKi [1] of the same compound?
**A.** 6.02

**Q.** And the pEC50 [5]?
**A.** 7.82

**Q.** And the pKi [2]?
**A.** 7.43

**Q.** And the pEC50 [6]?
**A.** 6.44

**Q.** What about the Body weight (Rattus norvegicus [7]) of the same compound?
**A.** 276 g

**Q.** What about the Heart weight (Rattus norvegicus [8]) of the same compound?
**A.** 1.05 g

**Q.** And the Change (Rattus norvegicus [9])?
**A.** -52%

**Q.** And the Change (Rattus norvegicus [10])?
**A.** -27%

**Q.** What about the BAT weight (Rattus norvegicus [11]) of the same compound?
**A.** 0.28 g

**Q.** For CCCc1cc2c(C(F)(F)F)noc2c(CCC)c1OC(C(=O)O)c1ccc(C(C)C)cc1 (stereo not drawn), which FPG correction (Mus musculus [12]) is on record?
**A.** 31%

**Q.** What about the FPG correction (Mus musculus [13]) of the same compound?
**A.** 61%

**Q.** What does the source list for CCCc1cc2c(CC)noc2c(CCC)c1OC(C(=O)O)c1ccccc1 (stereo not drawn)?
**A.** pKi [1]: 5.57; pEC50 [5]: 7.10; pKi [2]: 7.21; pEC50 [6]: 6.25

**Q.** For CCCc1cc2c(C(F)(F)F)noc2c(CCC)c1OC(C(=O)O)c1ccc(OCc2ccccn2)cc1 (stereo not drawn), which FPG correction (Mus musculus [4]; 30 mg/kg) is on record?
**A.** 90% and 51%

**Q.** And the pKi [1]?
**A.** 6.57

**Q.** And the pEC50 [5]?
**A.** 7.72

**Q.** What about the pKi [2] of the same compound?
**A.** 7.19

**Q.** And the pEC50 [6]?
**A.** 7.33

**Q.** And the Body weight (Rattus norvegicus [7])?
**A.** 297 g

**Q.** And the Heart weight (Rattus norvegicus [8])?
**A.** 1.15 g

**Q.** What about the Change (Rattus norvegicus [9]) of the same compound?
**A.** -47%

**Q.** What about the Change (Rattus norvegicus [10]) of the same compound?
**A.** -38%

**Q.** What about the BAT weight (Rattus norvegicus [11]) of the same compound?
**A.** 0.42 g

**Q.** With CCCc1cc(C(=O)OC)cc(C)c1OC(C(=O)O)c1ccccc1 (stereo not drawn) as the compound, how does the pKi [1] read?
**A.** 5.23

**Q.** What about the pKi [2] of the same compound?
**A.** 7.55

**Q.** For CCCc1cc2c(C(F)(F)F)noc2c(CCC)c1OC(C(=O)O)c1ccc(Cl)cc1 (stereo not drawn), which FPG correction (Mus musculus [12]) is on record?
**A.** 31%

**Q.** What about the FPG correction (Mus musculus [13]) of the same compound?
**A.** 74%

**Q.** And the pKi [1]?
**A.** 6.76

**Q.** And the pEC50 [5]?
**A.** 8.00

**Q.** What about the pKi [2] of the same compound?
**A.** 6.98

**Q.** What about the pEC50 [6] of the same compound?
**A.** 6.96

**Q.** What about the Body weight (Rattus norvegicus [7]) of the same compound?
**A.** 297 g

**Q.** And the Heart weight (Rattus norvegicus [8])?
**A.** 1.17 g

**Q.** What about the Change (Rattus norvegicus [9]) of the same compound?
**A.** -56%

**Q.** What about the Change (Rattus norvegicus [10]) of the same compound?
**A.** -23%

**Q.** And the BAT weight (Rattus norvegicus [11])?
**A.** 0.22 g

**Q.** For CCCc1c(OC(C(=O)O)c2ccccc2)ccc(C(=O)CC)c1O (stereo not drawn), which Ki [14] is on record?
**A.** Partially active

**Q.** And the Ki [15]?
**A.** Partially active

**Q.** And the Ki [16]?
**A.** Partially active

**Q.** Which results are given for CC(C)(Oc1ccc(C(=O)c2ccc(Cl)cc2)cc1)C(=O)O [FENOFIBRIC ACID]?
**A.** FPG correction (Mus musculus [17]): 17%; Ki [18]: Not Active; Ki [19]: Partially active; pKi [2]: 4.46; Body weight (Rattus norvegicus [20]): 308 g; Heart weight (Rattus norvegicus [21]): 1.18 g; Change (Rattus norvegicus [22]): -23%; Change (Rattus norvegicus [23]): -18%; BAT weight (Rattus norvegicus [24]): 0.33 g

**Q.** Which FPG correction (Mus musculus [4]) does the source give for Cc1cccc(Nc2cc(Cl)nc(SCC(=O)O)n2)c1C [PIRINIXIC ACID] here?
**A.** 20%

**Q.** What about the EC50 [25] of the same compound?
**A.** Partially active

**Q.** And the Ki [26]?
**A.** Not Active

**Q.** And the Ki [18]?
**A.** Not Active

**Q.** For CN(CCOc1ccc(CC2SC(=O)NC2=O)cc1)c1ccccn1.O=C(O)/C=C\C(=O)O (stereo not drawn) [ROSIGLITAZONE MALEATE], which Ki [26] is on record?
**A.** Not Active

**Q.** What about the Ki [27] of the same compound?
**A.** Not Active

**Q.** And the Body weight (Rattus norvegicus [7]; 30 mg/kg)?
**A.** 310 g and 322 g

**Q.** What about the Change (Rattus norvegicus [10]) of the same compound?
**A.** 1%

**Q.** And the BAT weight (Rattus norvegicus [11]; 30 mg/kg)?
**A.** 0.74 g and 0.63 g
